According to ChEMBL document CHEMBL2424622, “Development of amino-pyrimidine inhibitors of c-Jun N-terminal kinase (JNK): kinase profiling guided optimization of a 1,2,3-benzotriazole lead” (Bioorg Med Chem Lett, 2013):

What was measured:
[1] = target: T1, Ephrin type-B receptor 2 (Homo sapiens) (UniProt P29323); test: Competitive binding affinity to EPHB2 (unknown origin) at 10 uM in presence of ATP relative to control
T1 sequence (whole entry): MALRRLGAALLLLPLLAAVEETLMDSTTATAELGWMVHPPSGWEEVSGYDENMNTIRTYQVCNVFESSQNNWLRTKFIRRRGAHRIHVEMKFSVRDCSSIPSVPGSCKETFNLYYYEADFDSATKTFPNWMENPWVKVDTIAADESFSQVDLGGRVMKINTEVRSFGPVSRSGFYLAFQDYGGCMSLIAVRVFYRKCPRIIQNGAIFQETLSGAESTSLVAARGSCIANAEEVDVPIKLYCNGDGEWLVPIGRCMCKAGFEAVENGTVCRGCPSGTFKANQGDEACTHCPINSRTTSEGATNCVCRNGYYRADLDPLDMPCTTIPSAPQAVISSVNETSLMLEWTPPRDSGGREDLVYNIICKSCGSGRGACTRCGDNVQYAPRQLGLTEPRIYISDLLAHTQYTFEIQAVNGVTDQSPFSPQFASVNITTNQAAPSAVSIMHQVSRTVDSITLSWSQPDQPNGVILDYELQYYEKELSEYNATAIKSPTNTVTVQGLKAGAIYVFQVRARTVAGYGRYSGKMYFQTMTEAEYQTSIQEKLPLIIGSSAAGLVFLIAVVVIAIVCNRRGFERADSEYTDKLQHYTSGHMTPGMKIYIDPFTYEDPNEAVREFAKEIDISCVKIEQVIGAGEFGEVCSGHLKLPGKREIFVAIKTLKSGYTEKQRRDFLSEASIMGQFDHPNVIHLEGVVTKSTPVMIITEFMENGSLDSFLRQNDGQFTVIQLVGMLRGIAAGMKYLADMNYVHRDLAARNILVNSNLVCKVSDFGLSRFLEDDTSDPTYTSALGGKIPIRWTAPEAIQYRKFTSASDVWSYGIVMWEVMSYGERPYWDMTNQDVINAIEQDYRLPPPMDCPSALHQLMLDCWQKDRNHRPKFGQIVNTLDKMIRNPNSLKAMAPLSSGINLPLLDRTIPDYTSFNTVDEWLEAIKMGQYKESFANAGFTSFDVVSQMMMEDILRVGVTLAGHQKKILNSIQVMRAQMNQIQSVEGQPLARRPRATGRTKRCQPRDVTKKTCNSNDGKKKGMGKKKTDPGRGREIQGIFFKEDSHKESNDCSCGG
Summary of the method: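 In vitro ATP-site competition binding assay, part of profiling against a diverse panel of 128 kinases. Each compound was tested at a single concentration of 10 µM. Kinome selectivity was summarized as S15 selectivity scores.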

[2] = target: T2, Serine/threonine-protein kinase LATS2 (Homo sapiens) (UniProt Q9NRM7); test: Competitive binding affinity to LATS2 (unknown origin) at 10 uM in presence of ATP relative to control
T2 sequence (whole entry): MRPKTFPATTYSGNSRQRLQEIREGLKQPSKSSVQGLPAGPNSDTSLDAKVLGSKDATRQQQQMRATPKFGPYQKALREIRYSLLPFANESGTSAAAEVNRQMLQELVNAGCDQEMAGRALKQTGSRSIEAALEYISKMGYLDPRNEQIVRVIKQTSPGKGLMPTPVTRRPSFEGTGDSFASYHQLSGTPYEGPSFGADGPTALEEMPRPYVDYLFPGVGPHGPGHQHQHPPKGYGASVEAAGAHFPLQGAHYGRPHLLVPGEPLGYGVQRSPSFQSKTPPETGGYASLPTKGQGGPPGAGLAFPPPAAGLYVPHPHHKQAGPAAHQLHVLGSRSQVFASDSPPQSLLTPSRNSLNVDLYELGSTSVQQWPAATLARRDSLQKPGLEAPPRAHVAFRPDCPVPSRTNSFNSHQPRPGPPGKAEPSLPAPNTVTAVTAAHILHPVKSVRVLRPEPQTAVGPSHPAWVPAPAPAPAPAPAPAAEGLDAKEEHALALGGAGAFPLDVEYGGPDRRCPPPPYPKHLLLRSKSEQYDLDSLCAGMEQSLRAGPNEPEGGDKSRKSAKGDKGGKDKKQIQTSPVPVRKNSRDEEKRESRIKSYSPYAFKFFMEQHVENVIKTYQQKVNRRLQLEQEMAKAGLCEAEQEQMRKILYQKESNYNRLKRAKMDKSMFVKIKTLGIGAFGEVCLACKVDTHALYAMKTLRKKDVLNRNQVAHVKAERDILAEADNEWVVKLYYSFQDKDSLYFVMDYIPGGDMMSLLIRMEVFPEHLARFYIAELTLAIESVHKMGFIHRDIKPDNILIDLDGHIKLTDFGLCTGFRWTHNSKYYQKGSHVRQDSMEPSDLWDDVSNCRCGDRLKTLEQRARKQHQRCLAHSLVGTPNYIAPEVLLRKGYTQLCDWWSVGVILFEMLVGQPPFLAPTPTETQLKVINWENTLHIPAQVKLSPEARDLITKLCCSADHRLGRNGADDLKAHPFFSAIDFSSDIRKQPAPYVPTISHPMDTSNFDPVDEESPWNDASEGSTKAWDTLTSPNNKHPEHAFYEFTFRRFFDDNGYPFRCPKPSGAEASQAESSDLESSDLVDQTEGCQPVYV

| inhibition [1] | inhibition [2] | Structure (SMILES) |
| --- | --- | --- |
| < 50% | < 50% | O[C@H]1CC[C@H](Nc2nccc(-n3nnc4ccccc43)n2)CC1 |
| < 50% | < 50% | O[C@H]1CC[C@H](Nc2nccc(-n3ncc4ccccc43)n2)CC1 |
| < 50% | – | O[C@H]1CC[C@H](Nc2nccc(-c3n[nH]c4ccccc34)n2)CC1 |
| < 50% | < 50% | O[C@H]1CC[C@H](Nc2nccc(-n3ccc4ccccc43)n2)CC1 |
